Published values of several laboratories.
Protocols differ between the studies behind these lines.
Target: Tyrosine-protein kinase TXK (TXK, Homo sapiens, UniProt P42681)
One construct used (P42681 1-527): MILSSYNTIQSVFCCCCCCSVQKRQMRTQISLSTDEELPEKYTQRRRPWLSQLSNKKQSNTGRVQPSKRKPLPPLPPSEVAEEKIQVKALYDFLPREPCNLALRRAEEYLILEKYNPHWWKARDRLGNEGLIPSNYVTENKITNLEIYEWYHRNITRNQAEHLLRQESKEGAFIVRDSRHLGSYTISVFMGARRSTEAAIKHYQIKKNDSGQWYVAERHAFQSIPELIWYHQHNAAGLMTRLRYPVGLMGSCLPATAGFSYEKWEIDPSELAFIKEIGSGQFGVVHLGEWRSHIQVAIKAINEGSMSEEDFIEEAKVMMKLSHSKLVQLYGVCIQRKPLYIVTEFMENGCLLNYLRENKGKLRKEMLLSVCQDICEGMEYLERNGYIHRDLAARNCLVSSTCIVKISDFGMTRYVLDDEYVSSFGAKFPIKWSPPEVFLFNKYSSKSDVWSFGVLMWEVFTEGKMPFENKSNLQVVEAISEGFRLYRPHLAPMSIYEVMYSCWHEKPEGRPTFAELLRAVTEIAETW

N#CCCc1ccc2c(c1)-c1[nH]c3ccc([N+](=O)[O-])cc3c1CC(=O)N2
remaining signal (cell-free assay; 0.5 µM): 67.6%

O=C(NCc1ncc(C(F)(F)F)cc1Cl)c1ccc2c(c1)C1(CCS(=O)(=O)CC1)[C@@H](C1CC1)N2S(=O)(=O)c1ccc(F)cc1
remaining binding (binding; competition with immobilised ligand; 1 µM): 83%

Cc1cc(NC(=O)c2cccc3cc(-c4cccc5[nH]nc(N)c45)ccc23)ccc1F
activity vs control (enzyme activity; inhibitor; 0.1 µM): 123%

Cc1cnc(NC2CCOCC2)nc1-n1cnc(C(=O)NC(CN)c2cc(F)cc(Cl)c2)c1 (stereo not drawn)
remaining activity (enzyme activity; inhibitor; radiometric; 1 µM): 102%

O=C(NS(=O)(=O)c1ccc(NCC2CCOCC2)c([N+](=O)[O-])c1)c1ccc(N2CCN(Cc3ccc(C(F)(F)F)cc3-c3ccc(Cl)cc3)CC2)cc1Oc1cnc2[nH]ccc2c1
remaining binding (cell-free assay; competition with immobilised ligand; 1 µM): 94%

CCCOc1ccc(OC)c(F)c1C(=O)c1ccc(C(=O)N[C@@H]2CNC[C@H]2NC(=O)c2ccc3[nH]ncc3c2)cc1
remaining activity (enzyme activity; inhibitor; 10 µM): 64%

c1nc2c(Nc3ccc4c(c3)OCCO4)nc(Nc3ccc4c(c3)OCCO4)nc2[nH]1
activity vs control (enzyme activity; inhibitor; 10 µM): 8%

Cc1sc(C(=O)NC2COC2)cc1-n1cc(NC(=O)Nc2c(F)cccc2Cl)cn1
remaining activity (enzyme activity; inhibitor; 10 µM): 76.7%

Cc1ccc(C(=O)Nc2ccc(CN3CCN(C)CC3)c(C(F)(F)F)c2)cc1C#Cc1cnc2cccnn12
remaining activity (enzyme activity; inhibitor; 23.5 nM): 25%

COc1cc2ncnc(Nc3ccc(Oc4ccccc4)cc3C)c2cc1OC
inhibition (enzyme activity; inhibitor; 1 µM): 16%

CN(C(=O)c1ccccc1)c1cc(N(C)c2ccc3c(c2)CCc2ccc(C(=O)NCCN4CCOCC4)cc2C3=O)ccc1F
remaining binding (binding; competition with immobilised ligand; 1 µM): 79%

CC(C)(C)c1nc2c(s1)c1nc(N)ncc1c1ccc(NS(=O)(=O)c3c(F)cccc3F)c(F)c12
remaining activity (enzyme activity; inhibitor; radiometric; 1 µM): 71%

CC/C(=N\NC(=O)NCc1cccc(O)c1)c1ccc(O)c(C)c1O
inhibition (enzyme activity; inhibitor; 0.1 µM): -0.3%

O=C(N[C@H]1CCCCC/C=C\C2C[C@@]2(C(=O)O)NC(=O)[C@@H]2C[C@@H](Oc3ccncc3)CN2C1=O)OC1CCCC1 (stereo partly drawn)
remaining binding (binding; competition with immobilised ligand; 1 µM): 87%

COc1cc(Cl)c(C(=O)N[C@@H](CN[C@H]2CC[C@@H](N)CC2)Cc2ccc(C#N)cc2)cc1-c1ccc(CN[C@H](C)c2ccc(C)cc2)o1
remaining activity (enzyme activity; inhibitor; 1 µM): 88%

Cc1c(NC(=O)c2cc(C(N)=O)nc3cc(F)ccc23)c(C(F)(F)F)nn1Cc1ccc(C#N)cc1
remaining binding (binding; competition with immobilised ligand; 1 µM): 99%

CS(=O)(=O)CCNCc1ccc(-c2ccc3ncnc(Nc4ccc(OCc5cccc(F)c5)c(Cl)c4)c3c2)o1
remaining signal (cell-free assay; 0.5 µM): 110%

COc1cc2nccc(Oc3ccc(NC(=O)c4c5n(n(-c6ccc(F)cc6)c4=O)CCCC5)cc3)c2cc1OC
inhibition (enzyme activity; inhibitor; 0.1 µM): -2%
